Source: PubChem
TRPC4 block = inhibitors of mouse TRPC4 channel, primary screen, Fluo4 calcium, HEK293 TRPC4beta/mu-opioid cells; Short transient receptor potential channel 4 (Mus musculus), Q9QUQ5; DAMGO-evoked Fluo4 calcium flux; hits give low values; B-score at 10 µM; 300,000 compounds, 0.39% hits; AID 2247, 2010;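 active = B-score over 3 SD under the library average, no early fluorescence shift, positive overall ratio signal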
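Material: HEK293 cells with stable TRPC4beta plus mu-opioid receptor expression / Probe or stimulus: DAMGO in two steps, submaximal then maximal / Compound: single concentration per test compound / Technique: kinetic Fluo4 fluorescence imaging of calcium influx / Read-out: per-well B score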
TRPC6 act = mouse TRPC6 channel activators, primary screen, cell-based, HEK293, membrane potential dye; Short transient receptor potential channel 6 (Mus musculus), Q61143; HEK293-TRPC6 membrane potential dye fluorescence; hits give high values; B-score at 10 µM; 310,000 compounds, 0.13% hits;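 active = B-score of the integrated fluorescence ratio above library mean plus 3 SD, and starting fluorescence ratio within library mean plus 5 SD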;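 note: higher score means more depolarization so channel activation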
Target sequence (Q61143 whole entry, looked up): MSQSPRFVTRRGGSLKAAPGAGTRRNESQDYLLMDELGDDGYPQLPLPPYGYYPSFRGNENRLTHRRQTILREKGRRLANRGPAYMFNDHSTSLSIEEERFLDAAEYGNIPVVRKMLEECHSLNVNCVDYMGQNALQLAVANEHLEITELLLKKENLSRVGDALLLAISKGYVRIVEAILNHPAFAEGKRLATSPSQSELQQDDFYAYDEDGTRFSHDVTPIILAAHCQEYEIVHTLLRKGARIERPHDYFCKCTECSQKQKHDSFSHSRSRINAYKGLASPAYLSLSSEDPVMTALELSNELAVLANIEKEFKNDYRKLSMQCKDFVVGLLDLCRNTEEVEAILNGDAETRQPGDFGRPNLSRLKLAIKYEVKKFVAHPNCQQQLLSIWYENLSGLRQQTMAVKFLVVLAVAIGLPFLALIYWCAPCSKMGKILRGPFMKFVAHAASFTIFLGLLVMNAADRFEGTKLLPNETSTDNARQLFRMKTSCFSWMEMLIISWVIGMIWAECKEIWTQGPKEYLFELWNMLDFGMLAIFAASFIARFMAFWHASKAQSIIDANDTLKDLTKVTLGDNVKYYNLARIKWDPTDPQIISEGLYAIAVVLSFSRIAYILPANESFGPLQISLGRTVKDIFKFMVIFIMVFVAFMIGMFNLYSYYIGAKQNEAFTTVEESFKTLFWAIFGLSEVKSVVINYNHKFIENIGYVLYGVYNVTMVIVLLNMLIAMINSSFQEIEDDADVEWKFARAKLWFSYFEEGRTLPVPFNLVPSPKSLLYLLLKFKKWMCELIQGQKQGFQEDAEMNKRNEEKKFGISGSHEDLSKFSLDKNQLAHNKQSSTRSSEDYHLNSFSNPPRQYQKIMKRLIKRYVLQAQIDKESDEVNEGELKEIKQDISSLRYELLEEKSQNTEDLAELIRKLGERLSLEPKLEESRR
TRPC4 PAM = positive allosteric modulators of TRPC4, primary screen, cell-based, mouse TRPC4beta, HEK293 mu-opioid, Fluo-4 calcium; Short transient receptor potential channel 4 (Mus musculus), Q9QUQ5; DAMGO EC20, Fluo-4 Ca2+ flux; hits give high values; B-score at 10 µM; 310,000 compounds, 0.42% hits; AID 2227, 2009;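 active = B-score of calcium response area above 5 SD of library B-scores, with initial fluorescence ratio within 5 SD of library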
TRPC4 agonist = activators of mouse TRPC4 channel, primary screen, Fluo4 calcium, HEK293 TRPC4beta/mu-opioid cells; AID 2237, 2010; Fluo4 calcium fluorescence; hits give high values; 310,000 compounds, 0.49% hits; Short transient receptor potential channel 4 (Mus musculus), Q9QUQ5; B-score at 10 µM;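 active = B-score above 5 SD of library B-scores, and initial fluorescence ratio not above library mean plus 5 SD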;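 note: positive B-score marks a calcium rise read as TRPC4 activation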
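Test system: HEK293 cells stably co-expressing mouse TRPC4beta and mu-opioid receptor | Schedule: Fluo4 dye loading 45 min at room temperature, 110 s recording | Measured by: Kinetic Fluo4 calcium fluorescence, 5 s baseline at 1 Hz | Evaluation: B score of integrated ratio | Controls: Buffer (low) and maximal DAMGO (high)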
TRPC6 inh = mouse TRPC6 channel inhibitors, primary screen, cell-based, HEK293, membrane potential dye | ACh-evoked depolarization; hits give low values | B-score at 10 µM | 310,000 compounds, 1.1% hits;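 active = B-score under library mean minus 3 SD, initial fluorescence not abnormally high, positive integrated signal ratio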;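 note: B-score derived from integrated fluorescence ratio over the kinetic read; more negative B-score means stronger inhibition of depolarization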
TRPC4 sel inh 2 = second selectivity test of TRPC6 inhibitors: effect on mouse TRPC4; shares compounds with TRPC6 inh; HEK293 TRPC4/MOR, membrane potential dye fluorescence; channel activated by saturating DAMGO dose; inhibition, % at 10 µM; 920 compounds, 42% hits;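 active = compounds whose fluorescence signal differed from control wells by over 3 SD, either direction, in both duplicate plates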
TRPC4 spec = mouse TRPC4 modulation by TRPC6 hits, confirmation, selectivity assay for TRPC6 inhibitor project, cell-based, HEK293 TRPC4/mu-opioid, membrane potential dye. shares compounds with TRPC6 inh. membrane potential fluorescence. AID 2777, 2010. activity change, negative = inhibition, % at 10 µM. 920 compounds, 61% hits;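 active = rise or fall in signal beyond 3 SD of buffer-only wells in both replicate plates, either sign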;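 note: integrated kinetic ratio of fluorescence range over baseline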
HEK293 MPD ctr 2-1 = nonspecific membrane potential effects, parental HEK293, confirmation, counter-screen for TRPC6 inhibitor project, cell-based, second counter screen. signal change vs control, % at 10 µM. shares compounds with TRPC6 inh. parental HEK293 membrane potential dye fluorescence; maximal acetylcholine challenge after compound addition. AID 2779, 2010. 920 compounds, 31% hits;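 active = membrane potential signal moving either way by over 3 SD of the maximum-effect control, in both duplicate plates, meaning non-specific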
HEK293 MPD ctr-1 = membrane potential modulation in parental HEK293, confirmation, counter-screen for TRPC6 inhibitor project, cell-based. shares compounds with TRPC6 inh. parental HEK293 membrane potential dye fluorescence. membrane potential signal change, % at 10 µM. 920 compounds, 60% hits. AID 2780, 2010;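 active = membrane potential signal shifting up or down by more than 3 SD of buffer-only wells, on both duplicate plates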
HEK293 MPD ctr-2 = parental HEK293 membrane potential modulation, confirmation, counter-screen for TRPC6 modulator project, cell-based; AID 488924, 2010; membrane potential signal change, % at 10 µM; membrane potential dye fluorescence; shares compounds with TRPC6 inh; 2,400 compounds, 51% hits;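 active = membrane potential signal moves up or down beyond 5 SD from buffer-only wells, on both duplicate plates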
HEK293 MPD ctr 2-2 = parental HEK293 nonspecific activity of TRPC6 modulators, second screen; inhibition, % at 10 µM; shares compounds with TRPC6 inh; 2,400 compounds, 14% hits; membrane potential dye fluorescence; after compound, maximal acetylcholine stimulation;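 active = membrane potential signal drops by more than 5 SD from the mean control signal, in both duplicate plates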
TRPC4/MOR mod = TRPC4 modulation by TRPC6 hit compounds, confirmation, selectivity assay for TRPC6 modulator project, cell-based, HEK293 TRPC4/mu-opioid, membrane potential dye, mouse. percent change from control (negative = decrease, positive = increase), % at 10 µM. shares compounds with TRPC6 inh. membrane potential fluorescence. AID 488927, 2010. 2,400 compounds, 69% hits;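 active = membrane potential signal moved up or down beyond 5 SD of buffer control wells, in both duplicate plates, actives on both sides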
TRPC4 ctr inh 2 = second selectivity test of TRPC6 modulators against mouse TRPC4 | shares compounds with TRPC6 inh | HEK293 TRPC4/mu-opioid, membrane potential dye fluorescence; stimulated with maximal-effect DAMGO | inhibition, % at 10 µM | 2,400 compounds, 55% hits | AID 488928;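 active = drop in membrane potential signal beyond 5 SD of the control wells in both duplicate plates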;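 note: TRPC4 counter screen for TRPC6 hits run under conditions tuned for TRPC6 not TRPC4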
TRPC6 block conf = mouse TRPC6 channel inhibitors, confirmation, HEK293 cells, membrane potential dye, duplicate. inhibition, % at 10 µM. AID 488960, 2010. ACh-evoked depolarization. 3,300 compounds, 43% hits. shares compounds with TRPC6 inh;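 active = fluorescence ratio falls more than 5 SD below the full-stimulation control mean, in both duplicate runs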;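 note: integrated fluorescence ratio of peak minus minimum over baseline after agonist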
TRPC6 act confirm = mouse TRPC6 channel activators, confirmation, HEK293 cells, membrane potential dye, duplicate. HEK293-TRPC6 membrane potential dye fluorescence, FDSS. 2,800 compounds, 11% hits. activation, % at 10 µM. shares compounds with TRPC6 inh;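 active = ratio signal rise beyond 5 SD above unstimulated control wells' mean, seen in both duplicate runs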
Large screens that a line does not name were inactive (follow-up assays come after a bar, where shown); ! = not active in a repeat. A selection: hits, their analogues and other compounds. The true share with any hit is near 2.3%.

COC(=O)c1ccc(Nc2cc(C)nc3ccc(C)cc23)cc1	TRPC6 inh -7.25 | TRPC4 sel inh 2 inactive | TRPC4 spec -21.8% | HEK293 MPD ctr 2-1 inactive | HEK293 MPD ctr-1 -299.0% | TRPC6 block conf inactive | TRPC6 act confirm inactive
CCN(CC)CCNC(=O)c1nn(-c2ccc(C)cc2)c(=O)c2c1c1ccccc1n2C	TRPC6 inh -8.9 | TRPC4 sel inh 2 56% | TRPC4 spec -15% | HEK293 MPD ctr 2-1 inactive | HEK293 MPD ctr-1 -187% | TRPC6 block conf 64% | TRPC6 act confirm inactive
COc1cccc(CN2CCC(n3nccc3NC(=O)CCOc3ccccc3)CC2)c1	none
O=[N+]([O-])c1ccc(-c2csc(N3CCc4ccccc4C3)n2)cc1	none
CCOC(=O)c1ccc(NC(=O)CC2COc3ccccc3O2)cc1 (centres undefined)	TRPC6 inh -7.4 | TRPC4 sel inh 2 inactive | TRPC4 spec inactive | HEK293 MPD ctr 2-1 inactive | HEK293 MPD ctr-1 inactive | TRPC6 block conf inactive | TRPC6 act confirm inactive
COc1ccc(CCNC(=O)c2cc3c(=O)n4ccccc4nc3n(CCN3CCOCC3)c2=N)cc1	TRPC6 inh -5.7 | HEK293 MPD ctr-2 inactive | HEK293 MPD ctr 2-2 inactive | TRPC4/MOR mod 74% | TRPC4 ctr inh 2 86% | TRPC6 block conf inactive | TRPC6 act confirm inactive
c1ccc2c(c1)CCc1ccccc1C2=C1CCNCC1	TRPC6 inh -7.2 | TRPC4 sel inh 2 60% | TRPC4 spec 3.8% | HEK293 MPD ctr 2-1 inactive | HEK293 MPD ctr-1 2.8% | TRPC6 block conf inactive | TRPC6 act confirm inactive
O=C(CN1C(=O)NC2(CCCC2)C1=O)Nc1nc2c(F)cc(F)cc2s1	none
CSc1nnc(C)c(/C=C/Nc2ccc(Cl)cc2)n1	TRPC6 act 14 | HEK293 MPD ctr-2 214.0% | HEK293 MPD ctr 2-2 inactive | TRPC4/MOR mod 35.5% | TRPC4 ctr inh 2 inactive | TRPC6 block conf inactive | TRPC6 act confirm 36.5%
C=CCc1cc(Cl)ccc1OCCN(C)C	TRPC6 inh -5 (no result: TRPC4 block) | HEK293 MPD ctr-2 inactive | HEK293 MPD ctr 2-2 inactive | TRPC4/MOR mod 8.0% | TRPC4 ctr inh 2 inactive | TRPC6 block conf inactive | TRPC6 act confirm inactive
CCOC(=O)c1c(NC(=O)COC(=O)c2cc(OC)c(OC)cc2[N+](=O)[O-])sc(C)c1C	TRPC6 inh -5.1 | HEK293 MPD ctr-2 inactive | HEK293 MPD ctr 2-2 inactive | TRPC4/MOR mod inactive | TRPC4 ctr inh 2 40% | TRPC6 block conf inactive | TRPC6 act confirm inactive
CC(=O)N1CCN(c2ccc(N=Cc3c(O)n(Cc4ccccc4)c(=O)[nH]c3=O)cc2)CC1	TRPC6 inh -5.57 | HEK293 MPD ctr-2 188.0% | HEK293 MPD ctr 2-2 inactive | TRPC4/MOR mod -23.5% | TRPC4 ctr inh 2 inactive | TRPC6 block conf inactive | TRPC6 act confirm inactive
CSCc1cc(N(C)c2ccccc2)nc(-c2ccccn2)n1	TRPC6 inh -7.2 | TRPC4 sel inh 2 inactive | TRPC4 spec inactive | HEK293 MPD ctr 2-1 inactive | HEK293 MPD ctr-1 inactive | TRPC6 block conf inactive | TRPC6 act confirm inactive
Cc1cc(C)n(-c2nc(NCCCN(C)C)c3c4c(sc3n2)CCCC4)n1	TRPC6 inh -7.11 | TRPC4 sel inh 2 66.5% | TRPC4 spec inactive | HEK293 MPD ctr 2-1 inactive | HEK293 MPD ctr-1 inactive | TRPC6 block conf 57.2% | TRPC6 act confirm inactive
Cc1cc(C)cc(-n2c(C)c3c(C)nnc(C)c3c2C)c1	TRPC6 inh -7.6 | TRPC4 sel inh 2 54% | TRPC4 spec -19% | HEK293 MPD ctr 2-1 inactive | HEK293 MPD ctr-1 -216% | TRPC6 block conf inactive | TRPC6 act confirm inactive
COc1ccc(N2CC(C(=O)Nc3cccc(OC(C)C)c3)CC2=O)cc1 (centres undefined)	none
CCCn1c2ccccc2c2cnn(CC(=O)NCCCN3CCN(c4ccccc4)CC3)c(=O)c21	TRPC6 inh -5.3 | HEK293 MPD ctr-2 134% | HEK293 MPD ctr 2-2 inactive | TRPC4/MOR mod 8.0% | TRPC4 ctr inh 2 74% | TRPC6 block conf inactive
COc1cc2c(cc1OC)C(C)N(C(=O)[C@@H](NC(=O)c1ccccc1)C(C)C)CC2 (some centres undefined)	none
CC(=O)Nc1ccc(NC(=O)CN(c2cc(Cl)ccc2Cl)S(C)(=O)=O)cc1	none
Cc1ccc2nc3c(cc(C(=O)NCCc4ccccc4)c(=N)n3CCCN3CCOCC3)c(=O)n2c1	TRPC6 inh -6 | HEK293 MPD ctr-2 inactive | HEK293 MPD ctr 2-2 inactive | TRPC4/MOR mod inactive | TRPC4 ctr inh 2 54% | TRPC6 block conf inactive | TRPC6 act confirm inactive
